Source: PubChem BioAssay
INS-1E ATP HTS: preserves ATP levels in cytokine-treated INS-1E cells. 20,000 compounds, 0.1% hits. protection from cytokine-induced ATP loss, % at 10 µM. AID 488910. INS-1E cytokine-induced death, ATP luminescence, 48 h; normalised: neutral wells 0, positive control 100;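 active = mean replicate protection from cytokine-induced ATP loss at least 50% and at least 75% of replicates each reaching 50%; inconclusive = meets only one of the two criteria, mean or replicate share; inactive = fails both the mean and replicate share criteria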
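Assay system: INS-1E rat insulinoma cells. Amount: 8000 cells per well. Medium: phenol-red-free RPMI with 5% fetal bovine serum. Reagent: IL-1β, TNF-α and IFN-γ cytokine mix. Doses: one compound concentration, pin transfer. Schedule: 48 h co-treatment, 10 min post-lysis read. Detection: CellTiter-Glo luminescence measuring cellular ATP.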
YB-1 expr inh: YB-1 expression inhibition. U2OS, qRT-PCR YB-1 vs CDIP delta delta Cp, 16 h; active compounds read high; zero = DMSO, each unit about twofold. 30,000 compounds, 0.37% hits. AID 434959. delta delta Cp (YB-1 minus CDIP) (concentration not given with the values);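 active = delta delta Cp rounded down to an integer at or above 3, about 3 SD of DMSO wells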;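 also: higher means less YB-1 transcript or more CDIP transcript relative to DMSO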
T cruzi HTS: inhibitors of intracellular Trypanosoma cruzi | AID 651903 | 22,000 compounds, 4.9% hits | activity score (inhibition), % at 5.01 µM | intracellular Trypanosoma cruzi in host cells, plate reader; in the data active = activity score above about 55%; inconclusive = no clear call, values can overlap the other calls;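 also: parasites and compound incubated about four days before reading; 0% = median of neutral control wells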
Starred values were filed as active, the others as inactive; ? = inconclusive; . = not tested or not shown. The full list was thinned out, with hits kept by preference.

SMILES	INS-1E ATP HTS	YB-1 expr inh	T cruzi HTS
Cc1noc(C)c1S(=O)(=O)N(C)C[C@@H]1OCCCC[C@@H](C)Oc2ccc(NC(=O)c3ccccc3)cc2C(=O)N([C@H](C)CO)C[C@@H]1C	-6	-0.073	3
C[C@@H]1CN([C@H](C)CO)C(=O)c2cc(NC(=O)CCN3CCOCC3)ccc2O[C@@H]1CN(C)C(=O)Nc1ccc2c(c1)OCO2	9	-0.26	-5
C[C@@H]1CCCCO[C@H](CN(C)C(=O)Nc2ccc(C(F)(F)F)cc2)[C@@H](C)CN([C@H](C)CO)C(=O)c2cc(NC(=O)Nc3ccccc3)ccc2O1	-29	0.14	57*
C[C@@H]1CN([C@@H](C)CO)C(=O)Cc2cc(N(C)C)ccc2O[C@@H]1CN(C)Cc1ccc(Cl)c(Cl)c1	-17	-0.41	43
C[C@H]1CN([C@@H](C)CO)C(=O)c2cc(NC(=O)CCCN(C)C)ccc2O[C@H]1CN(C)C	4	-0.27	-16
CCc1cc(C)cc(OCCn2cc(C=C3C(=O)NC(=O)NC3=O)c3ccccc32)c1	.	-0.11	.
C[C@H]1CN([C@@H](C)CO)C(=O)c2cccc(NC(=O)c3ccncc3)c2O[C@@H]1CN(C)S(=O)(=O)c1ccc(F)cc1	5	0.88	-3
C[C@@H]1CCCCO[C@H](CN(C)C(=O)Nc2ccccc2)[C@@H](C)CN([C@H](C)CO)C(=O)c2cc(NC(=O)c3ccccc3)ccc2O1	-4	4.4*	11
C[C@H](CO)N1C[C@H](C)[C@H](CN(C)Cc2ccncc2)Oc2c(NC(=O)c3ccncc3)cccc2C1=O	4	-0.045	-8
COc1ccc(S(=O)(=O)Nc2ccc3c(c2)CC(=O)N([C@@H](C)CO)C[C@@H](C)[C@@H](CN(C)S(=O)(=O)c2ccc(C)cc2)O3)cc1	7	-0.094	63*
Cc1noc(C)c1S(=O)(=O)N(C)C[C@@H]1Oc2ccc(NS(C)(=O)=O)cc2CC(=O)N([C@@H](C)CO)C[C@@H]1C	6	0.28	-13
C[C@H](CO)N1C[C@H](C)[C@H](CN(C)S(=O)(=O)c2cccs2)Oc2ncc(C#CC(C)(C)O)cc2C1=O	1	9.9*	-7
COc1ccc(CN(C)C[C@@H]2Oc3ccc(NC(=O)NC(C)C)cc3C(=O)N([C@@H](C)CO)C[C@@H]2C)cc1	4	-0.061	-13
C[C@@H]1CCCCO[C@@H](CN(C)C(=O)Nc2ccc(C(F)(F)F)cc2)[C@@H](C)CN([C@H](C)CO)C(=O)c2cc(NC(=O)Cc3ccccc3)ccc2O1	-5	-0.1	59*
C[C@H](CO)N1C[C@H](C)[C@H](CN(C)S(=O)(=O)c2ccc(Cl)cc2)Oc2ccc(NS(=O)(=O)c3ccc(F)cc3)cc2C1=O	-16	0.56	63*
C[C@@H]1CN([C@H](C)CO)C(=O)c2cccc(NC(=O)Nc3ccc(C(F)(F)F)cc3)c2O[C@H]1CN(C)Cc1ccc2c(c1)OCO2	-58	0.091	80*
Cc1ccc(S(=O)(=O)N(C)C[C@H]2OCCCC[C@@H](C)Oc3ccc(NC(=O)Nc4ccccc4)cc3C(=O)N([C@H](C)CO)C[C@@H]2C)cc1	-5	-0.13	6
COc1ccc(C#Cc2ccc3c(c2)[C@]2(C(=O)N3)[C@H](C(=O)NC[C@H](O)c3ccccc3)[C@H]3C(=O)O[C@H](c4ccccc4)[C@H](c4ccccc4)N3[C@@H]2c2ccc(O)cc2)cc1	.	0.09	.
C[C@@H]1CN([C@@H](C)CO)C(=O)c2cc(NS(=O)(=O)c3ccc(Cl)cc3)ccc2O[C@@H]1CN(C)S(=O)(=O)c1cn(C)cn1	13	-0.18	1
C[C@@H]1CN([C@H](C)CO)C(=O)c2cccc(NC(=O)C3CCCCC3)c2O[C@@H]1CN(C)C(=O)Nc1ccccc1	2	0.043	0
COC(=O)C1=C2C(=O)c3c(O)cc(CO)cc3OC2C(O)C=C1 (stereo not given)	.	-0.14	.
O=C1O[C@H](c2ccccc2)[C@H](c2ccccc2)N2[C@H]1[C@@H](C(=O)N1CCCCCCC1)[C@]1(C(=O)Nc3ccc(C#CCCO)cc31)[C@H]2c1ccccc1OCCO	.	-0.33	.
Cc1ccc(S(=O)(=O)Nc2ccc3c(c2)C(=O)N([C@H](C)CO)C[C@H](C)[C@@H](CN(C)Cc2ccc(C(F)(F)F)cc2)O3)cc1	3	-0.03	67*
C[C@@H]1CCCCO[C@@H](CN(C)C(=O)Nc2ccc(F)cc2)[C@@H](C)CN([C@H](C)CO)C(=O)c2cc(NC(=O)Cc3ccccc3)ccc2O1	0	-0.69	16
Cc1noc(C)c1S(=O)(=O)Nc1ccc2c(c1)C(=O)N([C@H](C)CO)C[C@H](C)[C@H](CN(C)C(=O)Nc1ccc(C(F)(F)F)cc1)O2	.	-0.42	73*
SMILES	INS-1E ATP HTS	YB-1 expr inh	T cruzi HTS
C[C@@H]1CN([C@H](C)CO)C(=O)c2cccc(NS(=O)(=O)c3cccs3)c2O[C@H]1CN(C)C(=O)Nc1cccc2ccccc12	1	0.15	-4
COc1ccc(S(=O)(=O)N(C)C[C@H]2Oc3ccc(NS(=O)(=O)c4ccc(C)cc4)cc3CC(=O)N([C@H](C)CO)C[C@H]2C)cc1	7	0.096	64*
C[C@H](CO)N1C[C@H](C)[C@@H](CN(C)Cc2ccc3c(c2)OCO3)Oc2ccc(NC(=O)NC3CCCCC3)cc2C1=O	-2	0.056	-4
Cc1noc(C)c1NC(=O)N(C)C[C@H]1Oc2ccc(NC(=O)C3CC3)cc2C(=O)N([C@@H](C)CO)C[C@H]1C	3	-0.047	-9
C[C@H](CO)N1C[C@H](C)[C@H](CN(C)Cc2ccc(Cl)c(Cl)c2)Oc2c(NC(=O)c3ccncc3)cccc2C1=O	-8	0.45	56*
C[C@@H]1CCCCO[C@H](CN(C)Cc2ccc(C(F)(F)F)cc2)[C@@H](C)CN([C@H](C)CO)C(=O)c2cc(NS(=O)(=O)c3ccccc3)ccc2O1	-72	0.086	38
Cc1ccc(S(=O)(=O)N(C)C[C@H]2Oc3ccc(NC(=O)NC4CCCCC4)cc3C(=O)N([C@@H](C)CO)C[C@H]2C)cc1	0	0.49	15
C[C@@H]1CCCCO[C@H](CN(C)C(=O)Nc2ccc(F)cc2)[C@@H](C)CN([C@H](C)CO)C(=O)c2cc(NC(=O)Nc3ccccc3)ccc2O1	-4	-0.12	18
C[C@@H]1CN([C@@H](C)CO)C(=O)c2cccc(NC(=O)NC3CCCCC3)c2O[C@H]1CN(C)CC1CCCCC1	-7	-0.39	13
O=C(N/N=C/c1ccc(O)c2ccccc12)c1ccccn1	2	0.41	-14
C[C@H]1CN([C@@H](C)CO)C(=O)Cc2cc(NS(=O)(=O)c3ccc(F)cc3)ccc2O[C@@H]1CN(C)Cc1ccc(Oc2ccccc2)cc1	-19	-0.84	66*
C[C@H](CO)N1C[C@H](C)[C@@H](CN(C)S(=O)(=O)c2ccccc2)Oc2c(NC(=O)c3nc4ccccc4s3)cccc2C1=O	1	-0.035	42
C[C@H]1CN([C@@H](C)CO)C(=O)c2cccc(NC(=O)CCCCCC(=O)Nc3ccccc3N)c2O[C@@H]1CN(C)S(=O)(=O)c1ccc(F)cc1	5	0.055	25
C[C@@H]1CN([C@@H](C)CO)C(=O)c2cc(NS(=O)(=O)c3cccs3)ccc2O[C@H]1CN(C)Cc1ccc(C(=O)Nc2ccccc2N)cc1	-5	0.043	14
CC(C)(C)OC(=O)NC/C=N/NC(=O)CCCCCC(=O)O	-8	-0.15	-19
C[C@@H]1CN([C@H](C)CO)C(=O)Cc2cc(NC(=O)Nc3ccccc3)ccc2O[C@@H]1CN(C)Cc1ccc(Oc2ccccc2)cc1	-69	-0.2	72*
